According to ChEMBL document CHEMBL1144492, “Novel T-type calcium channel blockers: dioxoquinazoline carboxamide derivatives” (Bioorg Med Chem, 2007):
Active and inactive are the calls of the source. No cut-off for these calls is given here.

Target: T1, Voltage-dependent T-type calcium channel subunit alpha-1G (Homo sapiens, UniProt O43497)
Test: Inhibition of T-type calcium channel Cav3.1 with alpha-1G subunit expressed in HEK293 cells at 100 uM by FDSS6000 assay
Format: cell-based
Details: 10 uM, in the assay text read “at 10 uM” for “at 100 uM”
Summary of the method: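 HEK293 cells stably expressing α1G plus Kir2.1, grown in DMEM/10% FBS with geneticin and puromycin, plated at 4 × 10^4 cells/well and used next day. Loaded 60 min at room temperature with 5 µM fluo3/AM in Hepes-buffered saline, pH 7.4. Channels opened by depolarization with 70 mM KCl in buffer containing 10 mM CaCl2. Rise in intracellular Ca2+ read by fluorescence on FDSS6000.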

T1 sequence (O43497 whole entry): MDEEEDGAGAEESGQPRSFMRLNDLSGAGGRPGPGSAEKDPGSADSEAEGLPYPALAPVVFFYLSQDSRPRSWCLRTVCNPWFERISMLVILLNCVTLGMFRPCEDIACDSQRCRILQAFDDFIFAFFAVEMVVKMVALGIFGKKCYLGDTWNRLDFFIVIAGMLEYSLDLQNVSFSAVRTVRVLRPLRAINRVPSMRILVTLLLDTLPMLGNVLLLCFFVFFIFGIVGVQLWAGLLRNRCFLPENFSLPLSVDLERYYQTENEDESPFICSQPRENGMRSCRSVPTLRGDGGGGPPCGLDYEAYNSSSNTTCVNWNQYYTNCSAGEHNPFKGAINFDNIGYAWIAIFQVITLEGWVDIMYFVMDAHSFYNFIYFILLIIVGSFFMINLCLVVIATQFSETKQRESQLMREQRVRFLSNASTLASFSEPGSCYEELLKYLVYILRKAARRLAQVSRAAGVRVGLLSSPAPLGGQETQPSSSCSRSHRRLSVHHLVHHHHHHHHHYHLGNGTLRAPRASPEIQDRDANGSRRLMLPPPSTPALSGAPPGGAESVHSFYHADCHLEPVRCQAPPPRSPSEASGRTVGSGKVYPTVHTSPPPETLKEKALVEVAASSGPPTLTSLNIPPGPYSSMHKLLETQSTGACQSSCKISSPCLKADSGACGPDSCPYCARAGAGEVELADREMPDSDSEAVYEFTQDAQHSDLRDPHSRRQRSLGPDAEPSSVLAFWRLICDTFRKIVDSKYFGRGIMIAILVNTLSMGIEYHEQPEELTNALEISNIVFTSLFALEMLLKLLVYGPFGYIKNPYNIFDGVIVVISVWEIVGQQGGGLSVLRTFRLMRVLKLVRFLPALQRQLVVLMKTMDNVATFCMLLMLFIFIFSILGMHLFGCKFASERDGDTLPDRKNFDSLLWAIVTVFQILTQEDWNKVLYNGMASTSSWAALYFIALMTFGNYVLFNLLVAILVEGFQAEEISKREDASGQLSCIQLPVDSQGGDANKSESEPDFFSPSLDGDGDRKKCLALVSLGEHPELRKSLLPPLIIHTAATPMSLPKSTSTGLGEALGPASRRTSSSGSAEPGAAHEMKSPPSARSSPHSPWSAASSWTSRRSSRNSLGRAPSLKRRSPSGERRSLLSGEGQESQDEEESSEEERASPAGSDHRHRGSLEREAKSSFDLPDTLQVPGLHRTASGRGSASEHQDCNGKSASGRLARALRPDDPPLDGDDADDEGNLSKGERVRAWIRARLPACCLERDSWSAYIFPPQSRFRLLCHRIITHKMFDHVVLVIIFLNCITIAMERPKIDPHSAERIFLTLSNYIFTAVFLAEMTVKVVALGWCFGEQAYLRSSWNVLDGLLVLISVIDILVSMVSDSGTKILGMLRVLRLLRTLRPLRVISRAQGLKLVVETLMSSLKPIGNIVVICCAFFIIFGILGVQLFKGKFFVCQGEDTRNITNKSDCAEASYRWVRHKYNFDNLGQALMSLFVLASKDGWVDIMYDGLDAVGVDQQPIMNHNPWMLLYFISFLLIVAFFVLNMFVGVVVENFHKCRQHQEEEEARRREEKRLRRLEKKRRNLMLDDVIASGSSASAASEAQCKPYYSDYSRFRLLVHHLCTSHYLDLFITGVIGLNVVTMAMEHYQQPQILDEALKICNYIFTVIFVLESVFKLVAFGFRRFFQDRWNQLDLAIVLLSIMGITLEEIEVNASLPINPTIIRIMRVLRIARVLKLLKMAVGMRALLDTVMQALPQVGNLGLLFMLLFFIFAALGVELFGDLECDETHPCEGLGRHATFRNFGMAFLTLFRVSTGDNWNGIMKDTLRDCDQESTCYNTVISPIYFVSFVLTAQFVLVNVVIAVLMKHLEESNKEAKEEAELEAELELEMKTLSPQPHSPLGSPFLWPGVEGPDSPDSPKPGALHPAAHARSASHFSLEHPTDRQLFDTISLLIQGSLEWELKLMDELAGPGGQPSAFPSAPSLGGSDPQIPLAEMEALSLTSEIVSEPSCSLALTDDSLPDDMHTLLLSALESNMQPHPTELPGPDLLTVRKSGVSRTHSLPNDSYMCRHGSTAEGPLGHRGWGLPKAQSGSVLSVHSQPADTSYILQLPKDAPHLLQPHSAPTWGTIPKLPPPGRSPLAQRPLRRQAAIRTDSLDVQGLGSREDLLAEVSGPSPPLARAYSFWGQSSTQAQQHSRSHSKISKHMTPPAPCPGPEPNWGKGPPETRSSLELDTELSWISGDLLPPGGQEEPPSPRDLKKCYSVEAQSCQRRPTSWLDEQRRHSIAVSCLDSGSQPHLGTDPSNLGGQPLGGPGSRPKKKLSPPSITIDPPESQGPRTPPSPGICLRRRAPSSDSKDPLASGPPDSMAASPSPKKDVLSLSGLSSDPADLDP

inhibition	Compound
6.2%	O=C(NCCCN1CCCC1)c1ccc2c(=O)n(Cc3ccccc3Cl)c(=O)[nH]c2c1
9.7%	O=C(NCCCN1CCOCC1)c1ccc2c(=O)n(Cc3ccc(Cl)cc3)c(=O)[nH]c2c1

Same assay, conditions: 100 uM

Compound	inhibition	Activity
O=C(NCCN1CCCC1)c1ccc2c(=O)n(C3CCCCC3)c(=O)[nH]c2c1	57.7%	
CC1CCCCN1CCCNC(=O)c1ccc2c(=O)n(Cc3ccc(F)cc3)c(=O)[nH]c2c1 (centres undefined)	56.6%	
COc1ccc(-n2c(=O)[nH]c3cc(C(=O)NCCCN4CCCCC4C)ccc3c2=O)cc1 (centres undefined)	1.5%	
CC1CCCCN1CCCNC(=O)c1ccc2c(=O)n(C3CCCCC3)c(=O)[nH]c2c1 (centres undefined)	48.3%	
CCC1CCCCN1CCCNC(=O)c1ccc2c(=O)n(Cc3ccc(F)cc3)c(=O)[nH]c2c1 (centres undefined)	68.3%	
O=C(NCCN1CCCCC1)c1ccc2c(=O)n(C3CCCCC3)c(=O)[nH]c2c1	52.2%	
O=C(NCCCN1CCOCC1)c1ccc2c(=O)n(-c3ccccc3F)c(=O)[nH]c2c1	2.8%	
O=C(NCCN1CCCC1)c1ccc2c(=O)n(-c3cccc(F)c3)c(=O)[nH]c2c1	4.3%	
CC1CCCCN1CCCNC(=O)c1ccc2c(=O)n(-c3cccc(F)c3)c(=O)[nH]c2c1 (centres undefined)		inactive
O=C(NCCN1CCOCC1)c1ccc2c(=O)n(-c3ccc(F)cc3)c(=O)[nH]c2c1		inactive
O=C(NCCCN1CCOCC1)c1ccc2c(=O)n(C3CCCCC3)c(=O)[nH]c2c1	36.3%	
O=C(NCCN1CCCCC1)c1ccc2c(=O)n(-c3ccc(F)cc3)c(=O)[nH]c2c1	12.5%	
O=C(NCCN1CCCCC1)c1ccc2c(=O)n(-c3ccccc3F)c(=O)[nH]c2c1	7.2%	
O=C(NCCN1CCCC1)c1ccc2c(=O)n(-c3ccccc3F)c(=O)[nH]c2c1	6.5%	
O=C(NCCCN1CCCC1)c1ccc2c(=O)n(-c3cccc(F)c3)c(=O)[nH]c2c1		inactive
CCCn1c(=O)[nH]c2cc(C(=O)NCCN3CCCC3)ccc2c1=O	6.7%	

Compound	inhibition	Activity
Cn1c(=O)[nH]c2cc(C(=O)NCCN3CCCCC3)ccc2c1=O	17.6%	
O=C(NCCN1CCCCC1)c1ccc2c(=O)n(Cc3ccc(F)cc3)c(=O)[nH]c2c1	65%	
O=C(NCCN1CCCC1)c1ccc2c(=O)n(Cc3ccccc3F)c(=O)[nH]c2c1	24.9%	
CC1CCCCN1CCCNC(=O)c1ccc2c(=O)n(Cc3ccccc3F)c(=O)[nH]c2c1 (centres undefined)	13.9%	
O=C(NCCN1CCCCC1)c1ccc2c(=O)n(-c3cccc(F)c3)c(=O)[nH]c2c1	3.4%	
CC1CCCCN1CCCNC(=O)c1ccc2c(=O)n(C)c(=O)[nH]c2c1 (centres undefined)	8.5%	
O=C(NCCCN1CCOCC1)c1ccc2c(=O)n(-c3ccc(F)cc3)c(=O)[nH]c2c1	9.2%	
CCCn1c(=O)[nH]c2cc(C(=O)NCCCN3CCOCC3)ccc2c1=O	9.2%	
COc1ccc(-n2c(=O)[nH]c3cc(C(=O)NCCN4CCCC4)ccc3c2=O)cc1	10.5%	
CCCn1c(=O)[nH]c2cc(C(=O)NCCN3CCOCC3)ccc2c1=O		inactive
CCCn1c(=O)[nH]c2cc(C(=O)NCCCN3CCCCC3C)ccc2c1=O (centres undefined)	12.5%	
O=C(NCCN1CCOCC1)c1ccc2c(=O)n(-c3cccc(F)c3)c(=O)[nH]c2c1	3.8%	
CCCn1c(=O)[nH]c2cc(C(=O)NCCN3CCCCC3)ccc2c1=O	18%	
O=C(NCCCN1CCOCC1)c1ccc2c(=O)n(-c3cccc(F)c3)c(=O)[nH]c2c1	15.1%	
Cn1c(=O)[nH]c2cc(C(=O)NCCN3CCCC3)ccc2c1=O		inactive

The next lines start with the values.

inhibition	Activity	Compound
34.2%		O=C(NCCCN1CCCC1)c1ccc2c(=O)n(Cc3ccc(F)cc3)c(=O)[nH]c2c1
2.4%		CN1CCN(CCCNC(=O)c2ccc3c(=O)n(-c4ccccc4F)c(=O)[nH]c3c2)CC1
47.8%		CC1CCCCN1CCCNC(=O)c1ccc2c(=O)n(Cc3cccc(F)c3)c(=O)[nH]c2c1 (centres undefined)
36.9%		COc1cccc(Cn2c(=O)[nH]c3cc(C(=O)NCCCN4CCCCC4C)ccc3c2=O)c1 (centres undefined)
28.9%		COc1cccc(Cn2c(=O)[nH]c3cc(C(=O)NCCCN4CCOCC4)ccc3c2=O)c1
26.8%		COc1ccc(Cn2c(=O)[nH]c3cc(C(=O)NCCCN4CCCC4)ccc3c2=O)cc1
64.6%		O=C(NCCN1CCCCC1)c1ccc2c(=O)n(Cc3cccc(F)c3)c(=O)[nH]c2c1
1.5%		COc1ccccc1-n1c(=O)[nH]c2cc(C(=O)NCCCN3CCCC3)ccc2c1=O
7.3%		CN1CCN(CCCNC(=O)c2ccc3c(=O)n(Cc4ccccc4F)c(=O)[nH]c3c2)CC1
9.8%		O=C(NCCCN1CCCC1)c1ccc2c(=O)n(Cc3cccc(F)c3)c(=O)[nH]c2c1
	inactive	CCCn1c(=O)[nH]c2cc(C(=O)NCCCN3CCN(C)CC3)ccc2c1=O
42.3%		COc1ccc(Cn2c(=O)[nH]c3cc(C(=O)NCCCN4CCCCC4C)ccc3c2=O)cc1 (centres undefined)
	inactive	COc1cccc(-n2c(=O)[nH]c3cc(C(=O)NCCCN4CCCC4)ccc3c2=O)c1
13.1%		COc1cccc(-n2c(=O)[nH]c3cc(C(=O)NCCN4CCCC4)ccc3c2=O)c1
	inactive	O=C(NCCCN1CCOCC1)c1ccc2c(=O)n(Cc3ccc(F)cc3)c(=O)[nH]c2c1
	inactive	COc1ccc(Cn2c(=O)[nH]c3cc(C(=O)NCCN4CCOCC4)ccc3c2=O)cc1

inhibition	Activity	Compound
62.9%		COc1cccc(Cn2c(=O)[nH]c3cc(C(=O)NCCN4CCCCC4)ccc3c2=O)c1
12.3%		COc1cccc(-n2c(=O)[nH]c3cc(C(=O)NCCCN4CCCCC4C)ccc3c2=O)c1 (centres undefined)
	inactive	COc1ccc(-n2c(=O)[nH]c3cc(C(=O)NCCCN4CCCC4)ccc3c2=O)cc1
	inactive	COc1cccc(-n2c(=O)[nH]c3cc(C(=O)NCCN4CCCCC4)ccc3c2=O)c1
47.2%		O=C(NCCN1CCCC1)c1ccc2c(=O)n(Cc3ccc(F)cc3)c(=O)[nH]c2c1
27.8%		COc1cccc(Cn2c(=O)[nH]c3cc(C(=O)NCCN4CCCC4)ccc3c2=O)c1
36%		COc1ccc(Cn2c(=O)[nH]c3cc(C(=O)NCCCN4CCOCC4)ccc3c2=O)cc1
13.2%		COc1cccc(Cn2c(=O)[nH]c3cc(C(=O)NCCCN4CCCC4)ccc3c2=O)c1
39.4%		COc1ccc(Cn2c(=O)[nH]c3cc(C(=O)NCCN4CCCC4)ccc3c2=O)cc1
3.4%		CN1CCN(CCCNC(=O)c2ccc3c(=O)n(C)c(=O)[nH]c3c2)CC1
8.3%		CN1CCN(CCCNC(=O)c2ccc3c(=O)n(Cc4cccc(F)c4)c(=O)[nH]c3c2)CC1
12.7%		COc1ccccc1Cn1c(=O)[nH]c2cc(C(=O)NCCCN3CCCCC3C)ccc2c1=O (centres undefined)
	inactive	COc1ccc(-n2c(=O)[nH]c3cc(C(=O)NCCCN4CCN(C)CC4)ccc3c2=O)cc1
20.1%		COc1cccc(Cn2c(=O)[nH]c3cc(C(=O)NCCCN4CCN(C)CC4)ccc3c2=O)c1
25.5%		CN1CCN(CCCNC(=O)c2ccc3c(=O)n(Cc4ccc(F)cc4)c(=O)[nH]c3c2)CC1

Target: T1, Voltage-dependent T-type calcium channel subunit alpha-1G
Test: Inhibition of T-type calcium channel Cav3.1 with alpha-1G subunit by patch clamp assay
Details: not given

Compound	IC50
O=C(NCCN1CCCC1)c1ccc2c(=O)n(C3CCCCC3)c(=O)[nH]c2c1	7.96 µM
CC1CCCCN1CCCNC(=O)c1ccc2c(=O)n(Cc3ccc(F)cc3)c(=O)[nH]c2c1 (centres undefined)	4.63 µM
CCC1CCCCN1CCCNC(=O)c1ccc2c(=O)n(Cc3ccc(F)cc3)c(=O)[nH]c2c1 (centres undefined)	3.31 µM
CC1CCCCN1CCCNC(=O)c1ccc2c(=O)n(Cc3ccc(Cl)cc3)c(=O)[nH]c2c1 (centres undefined)	3.72 µM
CCC1CCCCN1CCCNC(=O)c1ccc2c(=O)n(Cc3ccc(Cl)cc3)c(=S)[nH]c2c1 (centres undefined)	0.1 µM
O=C(NCCN1CCCCC1)c1ccc2c(=O)n(Cc3ccc(Cl)cc3)c(=O)[nH]c2c1	2.08 µM
CCC1CCCCN1CCNC(=O)c1ccc2c(=O)n(Cc3ccc(Cl)cc3)c(=O)[nH]c2c1 (centres undefined)	3.38 µM
CCC1CCCCN1CCCNC(=O)c1ccc2c(=O)n(Cc3ccc(Cl)cc3)c(=O)[nH]c2c1 (centres undefined)	1.52 µM
O=C(NCCN1CCCCC1)c1ccc2c(=O)n(Cc3ccc(F)cc3)c(=O)[nH]c2c1	9.23 µM
CCC1CCCCN1CCNC(=O)c1ccc2c(=O)n(Cc3ccc(F)cc3)c(=O)[nH]c2c1 (centres undefined)	7.98 µM
CCC1CCCCN1CCCNC(=O)c1ccc2c(=O)n(Cc3ccccc3Cl)c(=O)[nH]c2c1 (centres undefined)	2.79 µM

More lines, now with the values ahead:

IC50	Compound
2.46 µM	O=C(NCCN1CCCC1)c1ccc2c(=O)n(Cc3ccc(Cl)cc3)c(=O)[nH]c2c1
16.9 µM	O=C(NCCN1CCCCC1)c1ccc2c(=O)n(Cc3cccc(F)c3)c(=O)[nH]c2c1
5.97 µM	CCC1CCCCN1CCNC(=O)c1ccc2c(=O)n(Cc3ccc(OC)cc3)c(=O)[nH]c2c1 (centres undefined)
1.95 µM	O=C(NCCCN1CCCCC1)c1ccc2c(=O)n(Cc3ccc(Cl)cc3)c(=O)[nH]c2c1
